Measurements as given in PubChem BioAssay.
Calls of active or inactive are those of the source.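 The calls were made as follows, unless noted: active = duplicate-averaged activation above buffer control mean plus 5 SD of those controls; inactive = the rest.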

Columns and labels:
[1] = thallium flux activation in parental CHO cells, counter-screen for KCNQ1 potentiator project (AID 493006); details: parental CHO-K1 cells, FluxOR thallium flux, at 10 µM; active compounds read high;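 as to activation: fluorescence ratio of max minus min over baseline after K+ and Tl+ depolarization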
Procedure, shortened: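 Assay system: parental CHO-K1 cells lacking KCNQ1, loaded with FluxOR thallium dye; timing: dye 90 min RT, compound 20 min RT; signal: kinetic thallium-flux fluorescence; repeats: duplicate wells per compound, percent values averaged; benchmarks: buffer and R-L3 controls; reagent: Potassium/thallium depolarization pulse; read-out: fluorescence change ratio scaled 0% buffer, 100% R-L3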

[2] = biological target: Potassium voltage-gated channel subfamily KQT member 1 (Homo sapiens) (UniProt P51787); assay: KCNQ1 potassium channel potentiators, confirmation, FluxOR thallium flux, CHO cells, duplicates (AID 493007;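 active = potentiation averaged over duplicate wells exceeding buffer-only control mean by more than 3 SD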;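 as to outcome: cells depolarized by a potassium plus thallium sulfate stimulus after compound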); details: KCNQ1 cell line, FluxOR thallium flux fluorescence, at 10 µM; active compounds read high, % of reference activator effect, buffer zero
Chain of Potassium voltage-gated channel subfamily KQT member 1 (Homo sapiens) (P51787 whole entry, looked up): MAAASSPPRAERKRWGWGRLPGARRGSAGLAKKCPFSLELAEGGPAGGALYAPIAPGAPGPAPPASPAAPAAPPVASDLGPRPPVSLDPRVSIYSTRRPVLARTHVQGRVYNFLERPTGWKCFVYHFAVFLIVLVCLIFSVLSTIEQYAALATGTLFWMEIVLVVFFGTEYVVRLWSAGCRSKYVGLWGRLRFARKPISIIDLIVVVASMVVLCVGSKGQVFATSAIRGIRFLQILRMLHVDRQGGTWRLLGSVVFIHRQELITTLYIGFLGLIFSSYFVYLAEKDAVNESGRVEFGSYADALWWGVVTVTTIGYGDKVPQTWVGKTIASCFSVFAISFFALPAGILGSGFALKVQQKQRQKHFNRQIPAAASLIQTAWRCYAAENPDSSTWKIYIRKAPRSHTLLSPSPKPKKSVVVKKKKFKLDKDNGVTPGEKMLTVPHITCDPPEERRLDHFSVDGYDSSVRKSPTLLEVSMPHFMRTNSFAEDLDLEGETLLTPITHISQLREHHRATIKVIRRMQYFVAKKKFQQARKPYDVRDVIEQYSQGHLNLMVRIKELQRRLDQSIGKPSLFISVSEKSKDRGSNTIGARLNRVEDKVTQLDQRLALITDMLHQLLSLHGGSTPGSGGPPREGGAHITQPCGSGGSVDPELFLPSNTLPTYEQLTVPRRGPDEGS
Procedure, shortened: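 material = CHO cells stably expressing the KCNQ1 potassium channel | repeats = duplicate wells per compound | measure = percent activation between buffer and R-L3 responses | signal = FluxOR thallium-flux fluorescence, kinetic read | schedule = FluxOR dye loading 90 min, compound exposure 20 min, room temperature | control set = buffer and R-L3 controls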

[3] = biological target: Potassium voltage-gated channel subfamily KQT member 2 (Rattus norvegicus) (UniProt O88943); assay: rat KCNQ2 channel potentiation, selectivity assay for KCNQ1 potentiator project, KCNQ2-CHO-K1 cells (AID 493009;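 active = mean duplicate potentiation above the buffer control mean plus 5 SD of buffer wells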;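 also: assay conditions were tuned for KCNQ1 rather than KCNQ2 modulators; signal is max minus min fluorescence divided by baseline after thallium stimulus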); details: FluxOR thallium flux fluorescence, at 10 µM; active compounds read high, scaled: buffer 0, activator control 100
Chain of Potassium voltage-gated channel subfamily KQT member 2 (Rattus norvegicus) (O88943 whole entry, looked up): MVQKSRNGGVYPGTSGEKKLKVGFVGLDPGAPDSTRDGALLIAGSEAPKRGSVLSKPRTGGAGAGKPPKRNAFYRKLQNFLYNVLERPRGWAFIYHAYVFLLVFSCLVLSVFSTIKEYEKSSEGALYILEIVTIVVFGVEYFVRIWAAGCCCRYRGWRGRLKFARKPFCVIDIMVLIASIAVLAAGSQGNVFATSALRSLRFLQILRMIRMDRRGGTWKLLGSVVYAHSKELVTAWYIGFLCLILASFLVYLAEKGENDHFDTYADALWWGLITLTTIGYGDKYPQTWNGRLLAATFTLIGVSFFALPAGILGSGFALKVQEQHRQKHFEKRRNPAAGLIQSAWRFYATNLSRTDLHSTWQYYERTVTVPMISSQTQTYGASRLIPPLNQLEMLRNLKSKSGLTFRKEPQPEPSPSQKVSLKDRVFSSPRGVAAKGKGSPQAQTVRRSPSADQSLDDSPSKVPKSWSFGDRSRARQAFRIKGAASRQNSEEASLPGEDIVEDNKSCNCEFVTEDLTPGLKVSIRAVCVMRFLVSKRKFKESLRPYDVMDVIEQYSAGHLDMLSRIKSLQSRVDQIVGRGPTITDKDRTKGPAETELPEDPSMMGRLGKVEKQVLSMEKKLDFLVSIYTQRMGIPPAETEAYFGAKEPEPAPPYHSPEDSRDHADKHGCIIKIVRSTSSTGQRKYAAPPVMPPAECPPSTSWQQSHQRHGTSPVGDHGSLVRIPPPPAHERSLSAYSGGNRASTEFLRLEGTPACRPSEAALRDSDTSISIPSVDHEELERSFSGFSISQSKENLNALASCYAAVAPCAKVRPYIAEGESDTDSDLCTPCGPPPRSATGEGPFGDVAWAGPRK

[4] = biological target: Potassium voltage-gated channel subfamily KQT member 1 (Homo sapiens) (UniProt P51787); assay: KCNQ1 channel current potentiators, confirmation, orthogonal assay for KCNQ1 potentiator project, IonWorks patch clamp, KCNQ1-CHO cells (AID 493184;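 active = current rise at least 3 SD above the untreated control mean in each of two repeat wells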); details: automated patch clamp current, at 10 µM; active compounds read high
Procedure, shortened: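 Assay system – CHO cells carrying KCNQ1 · Medium – pH 7.4 external bath · Probe or stimulus – depolarizing pulse to +40 mV from -90 mV · Compound dosing – one dose, 10 µM final · Measured by – automated perforated-patch electrophysiology · Measure – % potentiation of steady-state current relative to pre-compound · Repeats – two replicates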

[5] = biological target: Potassium voltage-gated channel subfamily E member 1 (Homo sapiens) + Potassium voltage-gated channel subfamily KQT member 1 (Homo sapiens) (UniProt P15382+P51787); assay: KCNQ1/KCNE1 complex potentiators, confirmation, selectivity assay for KCNQ1 potentiator project, thallium flux, CHO-K1 KCNQ1/E1 cells (AID 493186;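 active = mean duplicate activation above the buffer control mean plus 5 SD of those controls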); details: FluxOR thallium flux, at 10 µM; active compounds read high
Chain of Potassium voltage-gated channel subfamily E member 1 (Homo sapiens) + Potassium voltage-gated channel subfamily KQT member 1 (Homo sapiens) (P51787 whole entry, looked up): as the sequence (P51787 whole entry, looked up) above
Procedure, shortened: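 Assay system: CHO-K1 cells with KCNQ1/E1 | Dosing: Single compound concentration per well | Incubation: Dye 90 min, compound 20 min, room temperature | Measured by: FluxOR Tl+ flux fluorescence, kinetic read | Controls: Buffer low control, R-L3 high control | Replicates: Duplicate wells per compound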

O=C(Nc1nnc(-c2ccccc2)o1)c1ccc(Cl)cc1
inactive: outcome [1] | outcome [3] | outcome [4]
active: potentiation [2] 24% | activation [5] 23.9%

COc1ccc(C2(C)CC(C)(C)Nc3ccccc32)cc1 (stereo not given)
inactive: outcome [1] | outcome [3] | outcome [4] | outcome [5]
active: potentiation [2] 68.5%

Cc1ccc(C(=O)CC(=O)c2ccc(C)cc2O)cc1
inactive: outcome [1] | outcome [2] | outcome [3] | outcome [4] | outcome [5]

CCCCCCCCN1[C@@H](CC(C)=O)c2cc(C(F)(F)F)ccc2S1(=O)=O
active: potentiation [2] 60.5%
inactive: outcome [1] | outcome [3] | outcome [4] | outcome [5]

CCOC(=O)c1cc2c(C)n(-c3ccc(C)cc3)c(C)c2ccc1=O
active: potentiation [2] 19.5%
inactive: outcome [1] | outcome [3] | outcome [4] | outcome [5]

COc1ccc(-c2nc(=S)c3c([nH]2)Oc2ccc(C)cc2C3)cc1O
active: potentiation [2] 28.5%
inactive: outcome [1] | outcome [3] | outcome [4] | outcome [5]

NC(=O)CN1C(=O)NC2(CCOc3ccccc32)C1=O (stereo not given)
inactive: outcome [1] | outcome [2] | outcome [3] | outcome [4] | outcome [5]

O=C(NC(=S)NCCC1=CCCCC1)c1ccccc1Br
inactive: outcome [1] | outcome [4] | outcome [5]
active: potentiation [2] 47% | potentiation [3] 186%

CCOC(=O)c1cccc(NC(=O)CCc2nnc3ccc(N4CCCCC4)nn23)c1
inactive: outcome [1] | outcome [2] | outcome [3] | outcome [4] | outcome [5]

CCC(C)NCC(=O)Nc1sc2c(c1C(N)=O)CCC2 (stereo not given)
inactive: outcome [1] | outcome [2] | outcome [3] | outcome [4] | outcome [5]

Cc1ccc(CNc2nc3c([nH]2)c(=O)n(C)c(=O)n3C)cc1
inactive: outcome [1] | outcome [2] | outcome [3] | outcome [4] | outcome [5]

Cc1ccc(-n2c(C)cc(/C=N/NC(=O)c3ccncc3)c2C)cc1C
active: potentiation [2] 30%
inactive: outcome [1] | outcome [3] | outcome [4] | outcome [5]

CCOC(=O)Cc1csc(NC(=S)NC(=O)c2ccc(Cl)cc2)n1
inactive: outcome [1] | outcome [2] | outcome [3] | outcome [4] | outcome [5]

Cc1ccc(NC(=O)Nc2ccc3c(c2)CCC3)cc1
inactive: outcome [1] | outcome [2] | outcome [3] | outcome [4] | outcome [5]

Cc1ccc(C(=O)NC(=S)N2CCN(c3cc(C)ccc3C)CC2)cc1
active: potentiation [2] 50%
inactive: outcome [1] | outcome [3] | outcome [4] | outcome [5]

S=c1[nH]nc(C2CCCCC2)n1/N=C/c1cccc(Cl)c1Cl
active: potentiation [2] 41%
inactive: outcome [1] | outcome [3] | outcome [4] | outcome [5]

COC(=O)CSc1nc(NC(C)C)nc(N(C)C)n1
inactive: outcome [1] | outcome [2] | outcome [3] | outcome [4] | outcome [5]

Cc1ccc(C)c(NC(=S)NNC(=O)c2csc3c2CCCC3)c1
active: potentiation [2] 20.5%
inactive: outcome [1] | outcome [3] | outcome [4] | outcome [5]

COC(=O)c1sccc1NS(=O)(=O)c1ccc(F)cc1F
inactive: outcome [1] | outcome [2] | outcome [3] | outcome [4] | outcome [5]

COc1ccc(C(=O)NNC(=O)C(=O)NCc2ccccc2)cc1
active: potentiation [2] 29% | potentiation [3] 144%
inactive: outcome [1] | outcome [4] | outcome [5]

COc1ccc(CNC(=O)CSc2nc3ccc(OC)cc3[nH]2)cc1
inactive: outcome [1] | outcome [2] | outcome [3] | outcome [4] | outcome [5]

COc1cc(NC(=S)N2CCC(C(O)(c3ccccc3)c3ccccc3)CC2)cc(OC)c1
inactive: outcome [1] | outcome [4] | outcome [5]
active: potentiation [2] 20.5% | potentiation [3] 156%

COc1ccc(-c2cc(-c3ccccc3)c(C#N)c(=S)[nH]2)cc1
inactive: outcome [1] | outcome [2] | outcome [3] | outcome [4] | outcome [5]

Cc1cccc(NC(=O)C2CCCN2S(=O)(=O)c2ccc(Cl)cc2)n1 (stereo not given)
inactive: outcome [1] | outcome [2] | outcome [3] | outcome [4] | outcome [5]

CCCCOc1cccc(C(=O)NC(=S)Nc2cccnc2)c1
inactive: outcome [1] | outcome [2] | outcome [4] | outcome [5]
active: potentiation [3] 143%

Cc1cc(-c2cccnc2)c(C#N)c(SCC#N)n1
inactive: outcome [1] | outcome [2] | outcome [3] | outcome [4] | outcome [5]

COc1ccc(NC(=O)CN2CCN(C3c4ccccc4-c4ccccc43)CC2)cc1
inactive: outcome [1] | outcome [2] | outcome [3] | outcome [4] | outcome [5]

Cc1ccc(N(C(=O)Cn2nnc(-c3ccccc3F)n2)C(C(=O)NC2CCCC2)c2ccncc2)cc1 (stereo not given)
inactive: outcome [1] | outcome [2] | outcome [3] | outcome [4] | outcome [5]

O=C(N1CCCCC1)N1CCN(C(=O)N2CCCCC2)CC1
inactive: outcome [1] | outcome [3] | outcome [4] | outcome [5]
active: potentiation [2] 19%

CCN(c1ccccc1)S(=O)(=O)c1ccc(NC(=S)NC(=O)c2ccc(Br)o2)cc1
inactive: outcome [1] | outcome [4] | outcome [5]
active: potentiation [2] 76% | potentiation [3] 168%

COC(=O)C1=C(C)N(c2ccc(F)c(Cl)c2)C(=O)C1
inactive: outcome [1] | outcome [2] | outcome [3] | outcome [4] | outcome [5]

COc1cccc(C(=O)CC(=O)C(=O)Nc2ccc(C)cc2Cl)c1
inactive: outcome [1] | outcome [2] | outcome [3] | outcome [4] | outcome [5]

CC(C)CCn1c(SCC(=O)NC2CC2)nc2cc(Cl)ccc2c1=O
inactive: outcome [1] | outcome [2] | outcome [3] | outcome [4] | outcome [5]

CN(C(=O)c1ccc2c(c1)OCO2)C1CCCCC1
inactive: outcome [1] | outcome [2] | outcome [3] | outcome [4] | outcome [5]

Cc1sc2ncnc(N3CCN(Cc4ccccc4)CC3)c2c1-c1ccccc1
inactive: outcome [1] | outcome [3] | outcome [4] | outcome [5]
active: potentiation [2] 184%

CCc1ccc(NC(=O)/C(C#N)=C/c2ccncc2)cc1
inactive: outcome [1] | outcome [2] | outcome [3] | outcome [4] | outcome [5]

C#CCNc1cc(-c2ccccc2)nc2ncnn12
inactive: outcome [1] | outcome [2] | outcome [3] | outcome [4] | outcome [5]

CC(NC(=O)c1ccco1)C(=O)N(C)Cc1ccc(C(F)(F)F)cc1 (stereo not given)
inactive: outcome [1] | outcome [2] | outcome [3] | outcome [4] | outcome [5]

COc1ccccc1C(=O)NNC(=O)c1nn(Cc2ccccc2)c(=O)c2ccccc12
inactive: outcome [1] | outcome [2] | outcome [3] | outcome [4] | outcome [5]

CCN(CC)CCNc1ncnc2c1sc1nc(N3CCCC3)c3c(c12)CC(C)(C)OC3
inactive: outcome [1] | outcome [2] | outcome [3] | outcome [4] | outcome [5]

C/C(=N\Nc1nc2ccccc2s1)c1ccc(Br)s1
inactive: outcome [1] | outcome [2] | outcome [3] | outcome [4] | outcome [5]

COc1ccc(C2c3ccc4ccccc4c3Oc3ncn(CCN4CCOCC4)c(=N)c32)cc1OC (stereo not given)
inactive: outcome [1] | outcome [2] | outcome [3] | outcome [4] | outcome [5]

COc1ccc(Cn2c(=O)c3[nH]cnc3n(-c3ccccc3C)c2=O)cc1
inactive: outcome [1] | outcome [2] | outcome [3] | outcome [4] | outcome [5]

O=C(NNC(=O)c1cc(-c2ccccc2)nn1-c1ccccc1)c1ccccc1
inactive: outcome [1] | outcome [2] | outcome [3] | outcome [4] | outcome [5]

O=C(COc1ccccc1Cl)NC(=S)N1CCc2ccccc21
inactive: outcome [1] | outcome [2] | outcome [3] | outcome [4] | outcome [5]

CCCOc1ccc(C(=O)NNC(=S)NC(=O)CC)cc1
inactive: outcome [1] | outcome [2] | outcome [3] | outcome [4] | outcome [5]

O=c1c2cc(F)ccc2[nH]c(=S)n1Cc1ccc(F)cc1
inactive: outcome [1] | outcome [2] | outcome [3] | outcome [4] | outcome [5]

Oc1c(N=NC(=S)Nc2ccccc2F)c2ccccc2n1Cc1ccc(Cl)cc1
inactive: outcome [1] | outcome [2] | outcome [3] | outcome [4] | outcome [5]

Cc1ccc(CCNC(=O)C2CC(c3cccc(F)c3)=NO2)cc1 (stereo not given)
inactive: outcome [1] | outcome [2] | outcome [3] | outcome [4] | outcome [5]

COC(=O)c1ccc(CNC(=O)CSc2nc3sc(C)c(C)c3c(=O)n2C)o1
inactive: outcome [4]
active: activation [1] 268% | potentiation [2] 89.5%

CC(=O)n1cc(N(C(=O)CCl)c2ccc(C)cc2)c2ccccc21
inactive: outcome [1] | outcome [2] | outcome [4]

CN(Cc1cccnc1)C(=O)Cc1ccc(NS(=O)(=O)c2cccc(C(F)(F)F)c2)cc1
inactive: outcome [1] | outcome [2] | outcome [4]

Cc1cc(OC(=O)c2cc(Cl)ccc2Cl)c([N+](=O)[O-])c(=O)[nH]1
inactive: outcome [1] | outcome [2] | outcome [4]

CN(C(=S)NC(=O)c1ccccc1Br)C1CCCCC1
inactive: outcome [4]
active: activation [1] 206% | potentiation [2] 44%

O=C(Nc1nc(-c2cc(F)ccc2F)cs1)c1ccccn1
inactive: outcome [1] | outcome [2] | outcome [3] | outcome [4] | outcome [5]

CC(=O)c1ccc(NC(=S)NC(=O)c2c(Cl)c(C)nn2C)cc1
inactive: outcome [1] | outcome [2] | outcome [4]

COc1cccc2c1C(=O)C=C(C)C2=O
inactive: outcome [1] | outcome [2] | outcome [4]

CC1CN(C(=O)C2CC(=O)N(c3ccc(Cl)cc3)C2)CC(C)O1 (stereo not given)
inactive: outcome [1] | outcome [2] | outcome [4]

Cc1ccc(C)c(NC(=S)NNC(=O)c2csc(C(C)C)c2)c1
active: activation [1] 162% | potentiation [2] 55.5%
inactive: outcome [4]

CCOC(=O)C1CCN(C(=O)COC(=O)c2cc(-c3cccs3)nn2-c2ccccc2)CC1
inactive: outcome [1] | outcome [2] | outcome [4]
